In one data set the test system is HT-29. The experiment in a line: Antiproliferative activity against human HT-29 cells assessed as reduction in cell growth incubated for 72 hrs by MTT assay. The class given is functional, cell-based. Conditions: HT-29, 72 h. A digest of the protocol:
(§1)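 MTT assay on MCF-7, A2780, HT29 and normal MRC5 fibroblast lines (ATCC) grown in DMEM with 10% FBS. Cells exposed to compounds for 72 h, then reduced MTT read at 570 nm.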
For orientation: Tetrazolium dyes change colour on reduction, which living cells bring about.

The test system of a further data set is MRC5. The data set is described as follows: Cytotoxicity against human MRC5 cells assessed as reduction in cell growth incubated for 72 hrs by MTT assay. It counts as cell-based. As to conditions: MRC5, 72 h. A digest of the protocol: as §1
Data set [1] deals with MCF7. The experiment in a line: Induction of apoptosis in human MCF7 cells assessed as viable cells at 5 uM incubated for 24 hrs by annexin V FITC and propidium iodide staining based flow cytometry (reference value: 76 to 95.9 %). The class given is functional. As to conditions: MCF7, 24 h, read-out: Activity. For orientation: A flow cytometer gives signals particle by particle.

Data set [2] can be described thus: Selectivity index, ratio of IC50 for cytotoxicity against human MRC5 cells to IC50 for antiproliferative activity against human A2780 cells. Conditions: MRC5 cells versus A2780 cells.
Data set [3] relates to MCF7. The experiment in a line: Induction of apoptosis in human MCF7 cells assessed as viable cells at 1 uM incubated for 24 hrs by annexin V FITC and propidium iodide staining based flow cytometry (reference value: 76 to 95.9 %). The class given is functional. Conditions: MCF7, 24 h, read-out: Activity.
In data set [4] the test system is MCF7. The data set is described as follows: Cell cycle arrest in human MCF7 cells assessed as G1 accumulation at 5 uM incubated for 24 hrs by propidium iodide based flow cytometry (reference value: 49.6 to 55.1 %). The class given is functional.
The subject of data set [5] is MCF7. The experiment in a line: Cell cycle arrest in human MCF7 cells assessed as G2/M phase accumulation at 5 uM incubated for 24 hrs by propidium iodide based flow cytometry (reference value: 17.2 to 26.8 %). The class given is functional.
Data set [6] relates to MCF7. The data set is described as follows: Cell cycle arrest in human MCF7 cells assessed as G2/M phase accumulation at 1 uM incubated for 24 hrs by propidium iodide based flow cytometry (reference value: 17.2 to 26.8 %). It counts as functional.
Data set [7] can be described thus: Selectivity index, ratio of IC50 for cytotoxicity against human MRC5 cells to IC50 for antiproliferative activity against human HT-29 cells. Conditions: MRC5 cells versus HT-29 cells.
Data set [8] relates to MCF7. The experiment in a line: Induction of apoptosis in human MCF7 cells assessed as early apoptotic cells at 1 uM incubated for 24 hrs by annexin V FITC and propidium iodide staining based flow cytometry (reference value: 0 to 9 %). It counts as functional.
The subject of data set [9] is MCF7. The experiment in a line: Cell cycle arrest in human MCF7 cells assessed as subG1 accumulation at 10 uM incubated for 24 hrs by propidium iodide based flow cytometry (reference value: 0.6 to 3 %). The class given is functional.
In data set [10] the test system is MCF7. The experiment in a line: Induction of apoptosis in human MCF7 cells assessed as early apoptotic cells at 5 uM incubated for 24 hrs by annexin V FITC and propidium iodide staining based flow cytometry (reference value: 0 to 9 %). The class given is functional.
Data set [11] deals with MCF7. The experiment in a line: Antiproliferative activity against human MCF7 cells assessed as reduction in cell growth incubated for 72 hrs by MTT assay. As to conditions: MCF7, 72 h. It counts as functional, cell-based. A digest of the protocol: as §1
The subject of data set [12] is Rattus norvegicus. The experiment in a line: Antiinflammatory activity against albino rats assessed as inhibition of carrageenan-induced paw edema at 0.5 mmol, po measured after 4 hrs relative to control. The class given is functional. The method in brief: (§2)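 Carrageenan rat paw edema (Winter method) in male and female adult albino rats (100-140 g). […] Swelling inhibition expressed as % of control at 2-4 h after carrageenan injection.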
Background: Carrageenan injected into the paw causes an acute inflammation.

The test system of data set [13] is MCF7. The experiment in a line: Cell cycle arrest in human MCF7 cells assessed as S phase accumulation at 1 uM incubated for 24 hrs by propidium iodide based flow cytometry (reference value: 17.3 to 28.5 %). The class given is functional.
Data set [14] has as its system MCF7. The data set is described as follows: Cell cycle arrest in human MCF7 cells assessed as G2/M phase accumulation at 10 uM incubated for 24 hrs by propidium iodide based flow cytometry (reference value: 17.2 to 26.8 %). It counts as functional.
Data set [15] deals with Prostaglandin G/H synthase 1 (Homo sapiens, UniProt P23219). The data set is described as follows: Inhibition of human COX1 using arachidonic acid as substrate incubated for 2 mins by ELISA method.
Chain of Prostaglandin G/H synthase 1 (P23219 whole entry): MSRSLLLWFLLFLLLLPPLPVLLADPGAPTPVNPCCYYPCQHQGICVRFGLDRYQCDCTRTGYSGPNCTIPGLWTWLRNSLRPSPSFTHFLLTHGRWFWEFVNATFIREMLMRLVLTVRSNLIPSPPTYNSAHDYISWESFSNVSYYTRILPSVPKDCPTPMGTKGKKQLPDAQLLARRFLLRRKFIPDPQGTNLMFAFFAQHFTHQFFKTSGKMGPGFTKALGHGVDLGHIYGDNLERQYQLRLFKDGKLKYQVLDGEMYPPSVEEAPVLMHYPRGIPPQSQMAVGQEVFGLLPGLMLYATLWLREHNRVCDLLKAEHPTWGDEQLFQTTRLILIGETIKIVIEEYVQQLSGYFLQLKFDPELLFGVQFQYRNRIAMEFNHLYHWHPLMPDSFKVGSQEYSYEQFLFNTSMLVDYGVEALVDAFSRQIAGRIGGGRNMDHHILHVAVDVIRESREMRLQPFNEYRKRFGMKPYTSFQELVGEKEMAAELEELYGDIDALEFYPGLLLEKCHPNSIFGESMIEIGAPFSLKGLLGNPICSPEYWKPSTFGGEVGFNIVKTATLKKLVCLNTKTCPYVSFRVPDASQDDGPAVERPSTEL
The subject of data set [16] is MCF7. The experiment in a line: Induction of apoptosis in human MCF7 cells assessed as early apoptotic cells at 10 uM incubated for 24 hrs by annexin V FITC and propidium iodide staining based flow cytometry (reference value: 0 to 9 %). It counts as functional.
In data set [17] the test system is MCF7. The experiment in a line: Antiproliferative activity against human MCF7 cells assessed as cell viability at 5 uM incubated for 48 hrs by MTT assay (reference value: 100 %). It counts as functional. As to conditions: MCF7, 48 h, read-out: Activity. The method in brief: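 Preliminary single-dose screen by MTT assay. MCF-7 cells grown in DMEM/10% FBS were exposed to 5 μM compound for 48 h, and growth% was determined. Values are mean ± S.D., n = 6.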

Data set [18] deals with MCF7. The data set is described as follows: Cell cycle arrest in human MCF7 cells assessed as subG1 accumulation at 5 uM incubated for 24 hrs by propidium iodide based flow cytometry (reference value: 0.6 to 3 %). The class given is functional.
The next data set deals with A2780. The experiment in a line: Antiproliferative activity against human A2780 cells assessed as reduction in cell growth incubated for 72 hrs by MTT assay. The class given is functional, cell-based. Conditions: A2780, 72 h. The method in brief:
as §1

In data set [19] the test system is MCF7. The experiment in a line: Cell cycle arrest in human MCF7 cells assessed as subG1 accumulation at 1 uM incubated for 24 hrs by propidium iodide based flow cytometry (reference value: 0.6 to 3 %). The class given is functional.
Data set [20] has as its system MCF7. The experiment in a line: Cell cycle arrest in human MCF7 cells assessed as S phase accumulation at 10 uM incubated for 24 hrs by propidium iodide based flow cytometry (reference value: 17.3 to 28.5 %). The class given is functional.
Data set [21] concerns MCF7. The data set is described as follows: Cell cycle arrest in human MCF7 cells assessed as G1 accumulation at 10 uM incubated for 24 hrs by propidium iodide based flow cytometry (reference value: 49.6 to 55.1 %). The class given is functional.
Data set [22] relates to MCF7. The experiment in a line: Cell cycle arrest in human MCF7 cells assessed as S phase accumulation at 5 uM incubated for 24 hrs by propidium iodide based flow cytometry (reference value: 17.3 to 28.5 %). The class given is functional.
Data set [23] is described as follows: Selectivity index, ratio of IC50 for cytotoxicity against human MRC5 cells to IC50 for antiproliferative activity against human MCF7 cells. Conditions: MRC5 cells versus MCF7 cells.
The test system of data set [24] is MCF7. The data set is described as follows: Induction of apoptosis in human MCF7 cells assessed as late apoptotic cells at 1 uM incubated for 24 hrs by annexin V FITC and propidium iodide staining based flow cytometry (reference value: 0 to 2.5 %). It counts as functional.
In data set [25] the test system is MCF7. The data set is described as follows: Cell cycle arrest in human MCF7 cells assessed as G1 accumulation at 1 uM incubated for 24 hrs by propidium iodide based flow cytometry (reference value: 49.6 to 55.1 %). It counts as functional.
For data set [26], the system named is MCF7. The experiment in a line: Induction of apoptosis in human MCF7 cells assessed as late apoptotic cells at 10 uM incubated for 24 hrs by annexin V FITC and propidium iodide staining based flow cytometry (reference value: 0 to 2.5 %). The class given is functional.
Data set [27] concerns MCF7. The data set is described as follows: Induction of apoptosis in human MCF7 cells assessed as necrotic cells at 5 uM incubated for 24 hrs by annexin V FITC and propidium iodide staining based flow cytometry (reference value: 4.1 to […]). The class given is functional.
Data set [28] has as its system MCF7. The experiment in a line: Induction of apoptosis in human MCF7 cells assessed as necrotic cells at 10 uM incubated for 24 hrs by annexin V FITC and propidium iodide staining based flow cytometry (reference value: 4.1 to […]). It counts as functional.
Data set [29] relates to MCF7. The data set is described as follows: Induction of apoptosis in human MCF7 cells assessed as necrotic cells at 1 uM incubated for 24 hrs by annexin V FITC and propidium iodide staining based flow cytometry (reference value: 4.1 to […]). It counts as functional.
The test system of data set [30] is MCF7. The data set is described as follows: Induction of apoptosis in human MCF7 cells assessed as late apoptotic cells at 5 uM incubated for 24 hrs by annexin V FITC and propidium iodide staining based flow cytometry (reference value: 0 to 2.5 %). The class given is functional.
Data set [31] deals with MCF7. The experiment in a line: Induction of apoptosis in human MCF7 cells assessed as viable cells at 10 uM incubated for 24 hrs by annexin V FITC and propidium iodide staining based flow cytometry (reference value: 76 to 95.9 %). Conditions: MCF7, 24 h, read-out: Activity. It counts as functional.
In data set [32] the test system is Rattus norvegicus. The data set is described as follows: Antiinflammatory activity against albino rats assessed as inhibition of carrageenan-induced paw edema at 0.5 mmol, po measured after 2 hrs relative to control. The class given is functional. A digest of the protocol:
as §2

Six compounds from ChEMBL document CHEMBL4312005, “Optimization of pyrrolizine-based Schiff bases with 4-thiazolidinone motif: Design, synthesis and investigation of cytotoxicity and anti-inflammatory potency” (Eur J Med Chem, 2020) can be followed below.

pIC50: −log10 of the molar value.

For the compound `CS(=O)(=O)CCNCc1ccc(-c2ccc3ncnc(Nc4ccc(OCc5cccc(F)c5)c(Cl)c4)c3c2)o1` [LAPATINIB], the pIC50 (usually the IC50 on a negative log10 scale, so that one unit is a factor of ten) was 4.90 with HT-29 and 4.86 with MRC5.
As for `N#Cc1c(/N=C/c2ccco2)c(C(=O)Nc2ccc(Br)cc2)n2c1CCC2`, the viability at 5 µM in the data set on MCF7 [1] was 67%; with MCF7 [17], 64%. The selectivity ratio in data set [2], in [7] and in data set [23] was 1 to 10 throughout. In addition, the viability at 1 µM in the data set on MCF7 [3] was determined as 67%. Also, the Activity with MCF7 [4] is 25.5%; with MCF7 [5] it was 21.8%; in the data set with MCF7 [6], 22.1%; in the data set with MCF7 [8], 12.8%; in the data set with MCF7 [9] it was 0.4%; in the data set with MCF7 [10], 11.5%. Further, the Activity in the data set with MCF7 [13] stood at 53.7%; with MCF7 [14], 23%; in the data set on MCF7 [16], 7.2%; with MCF7 [18] it was 0.4%; in the data set on MCF7 [19] it was 1.1%; with MCF7 [20], 51.5%. In addition, the Activity in the data set with MCF7 [21] came out at 25%; with MCF7 [22], 53.6%; with MCF7 [24] it was 8.8%; in the data set on MCF7 [25], 24.5%; in the data set with MCF7 [26] it was 5.3%; in the data set with MCF7 [27], 15.2%. The Activity in the data set with MCF7 [28] was 16.4%; in the data set on MCF7 [29], 11.4%; in the data set on MCF7 [30], 6.3%. Also, the pIC50 was 5.16 in the data set with MCF7 [11]; 4.88 in data set [15]; 5.69 in the data set on HT-29; 4.91 in the data set with A2780; 4.80 in the data set with MRC5. The “inhibition (INH)” value came out at 35.79% with Rattus norvegicus [12] and 18.83% with Rattus norvegicus [32]. In addition, the viability at 10 µM with MCF7 [31] was 71.2%.
In the case of `CCC1SCC(=O)N1c1c(C#N)c2n(c1C(=O)Nc1ccc(C)cc1)CCC2` (stereo not given), the selectivity ratio in data set [2] and in [23] was 3 to 15 throughout. The pIC50 was 6.33 in the data set with MCF7 [11]; under 4.00 in data set [15]; 6.92 in the data set on HT-29; 6.96 in the data set on A2780; 5.77 with MRC5.
Regarding `CC/C=N/c1c(C#N)c2n(c1C(=O)Nc1ccc(Cl)cc1)CCC2`, the pIC50 in the data set with MCF7 [11] was 6.13; in [15] it was 4.81; with HT-29, 5.99; in the data set on A2780, 6.24; in the data set on MRC5, 6.77. Besides, the “inhibition (INH)” value was found to be 24.06% with Rattus norvegicus [12] and 19.17% in the data set on Rattus norvegicus [32].
For `CC/C=N/c1c(C#N)c2n(c1C(=O)Nc1ccc(C)cc1)CCC2`, the pIC50 was 6.08 in the data set on MCF7 [11]; 4.56 in data set [15]; 6.21 in the data set on HT-29; 5.41 in the data set with A2780; 6.25 in the data set on MRC5.
`CCC1SCC(=O)N1c1c(C#N)c2n(c1C(=O)Nc1ccc(Cl)cc1)CCC2` (stereo not given): the selectivity ratio in [2] and in data set [23] was 3 to 15 in each case. Further, the pIC50 was 6.68 in the data set on MCF7 [11]; under 4.00 in [15]; 6.70 with HT-29; 6.51 in the data set on A2780; 6.04 with MRC5. For the same compound, the “inhibition (INH)” value in the data set with Rattus norvegicus [12] is reported as 32.48%; in the data set with Rattus norvegicus [32], 21.76%.
